Each structure is given as a SMILES string. The campaign covered roughly 360,000 compounds. About 770 (0.21%) were called active. The sample holds actives, similar compounds and a random draw of the others, so the mix is not that of the screen. A number with no mark means an inactive call.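 The calls were made as follows: active = inhibition at least 30% at 10 µM, raw YFP signal under a set limit, fluorescence ratio 0.5 to 1.5; inactive = the rest.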

Sentrin-specific protease 1 (Homo sapiens), sequence (Q9P0U3 419-644 limits assumed): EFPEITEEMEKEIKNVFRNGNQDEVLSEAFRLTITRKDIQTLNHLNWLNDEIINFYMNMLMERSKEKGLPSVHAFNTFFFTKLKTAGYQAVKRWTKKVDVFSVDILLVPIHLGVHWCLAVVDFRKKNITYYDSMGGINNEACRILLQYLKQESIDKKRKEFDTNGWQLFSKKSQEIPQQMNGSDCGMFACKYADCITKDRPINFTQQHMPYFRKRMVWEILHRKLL

This experiment concerns the target Sentrin-specific protease 1 (Homo sapiens) (UniProt Q9P0U3). Description: blockers of SENP1 SUMO protease activity – biochemical, FRET, uHTS, primary screen (AID 624204).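 Also: 0% = enzyme with DMSO and 100% = no enzyme wells.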 Particulars: recombinant SENP1 catalytic domain, CyPet-SUMO1-YPet FRET cleavage; at 10 µM; hits give high values. The gist of the method: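 system = hSENP1 catalytic domain, recombinant | reagent = SFCypet-SUMO1-SFYpet substrate at 25 nM | doses = one dose per compound, 10 µM, 0.5% DMSO | incubation = enzyme reaction for 50 min at room temperature, dark | measured by = FRET, CFP and YFP emission | controls = no-enzyme low, enzyme-DMSO high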
Broadly, the inhibition is the change of the read-out against control, counted positive when it falls. On to `CN(C)C(=O)c1cccc(-c2cnc3c(NC=O)cc(-c4ccc(C(=O)N5CCOCC5)cc4)cn23)c1`, for which the inhibition was -29.9%.

For `CCNc1nc(N)nc(-c2cc(Cl)ccc2OC)n1`, the inhibition is 0.684%.

Take `O=C(NC(=S)Nc1cccc2c(O)cccc12)c1cccc(Br)c1`: the inhibition was -10.5%.

Turning to `COCC1CCN(C(=O)C2CCC(=O)N(Cc3cccc(C(F)(F)F)c3)C2)CC1` (stereo unspecified), the inhibition was 2.83%.

For the compound `CC(C)c1ccc(S(=O)(=O)N2CCC3(CC2)OCCO3)cc1`, the inhibition is -0.675%.

For the compound `CC(C)NC(=O)C1(C)CCCCCN1C(=O)c1ccc(-c2ccccc2)cc1` (stereo unspecified), the inhibition was 0.518%.

Consider `O=C1CC[C@@H]2CC3(C[C@@H]4CCN1[C@H]24)Nc1cc([N+](=O)[O-])ccc1NC3=NC1CCCCC1` (stereo partly specified), for which the inhibition is 51% (active).

With `COC(=O)N/N=C/c1c[n+]([O-])c2ccccc2[n+]1[O-]`, the inhibition is 58.5% (active).

Take `COc1ccc(-n2nc(C(=O)NCC(=O)N3CCCCCC3)c3ccccc3c2=O)cc1Cl`: the inhibition was -0.802%.

As for `CNC(=O)C[C@H]1C(=O)N(c2ccc(OC)cc2)C[C@@H]1Cc1ccccc1`, the inhibition is 3.98%.

Regarding `CCOC(=O)c1cc2c(=O)n3ccccc3nc2n(CC(C)C)c1=NC(=O)c1c(-c2c(F)cccc2Cl)noc1C`, the inhibition is -28.9%.

In the case of `CC1=CC2=NC(=O)/C(=C/c3coc4ccccc4c3=O)C(=N)N2O1`, the inhibition is -38.6%.

For `Cc1cccc(NC(=O)c2ccc3c(=O)n(CC4CCCO4)c(=S)[nH]c3c2)c1` (stereo unspecified), the inhibition is -0.024%.

As for `Cc1cccc(NC(=O)N(Cc2cc3cc(C)cc(C)c3[nH]c2=O)CC2COCCO2)c1` (stereo unspecified), the inhibition is 1.21%.

Take `Cc1c(CN2CCC(n3nccc3NC(=O)CCc3ccccc3)CC2)cnn1C`: the inhibition was 2.13%.

Consider `COc1ccc(NC(=O)CN(C)C(=O)Cc2coc3cc(C)c(C)cc23)cc1`, for which the inhibition was -6.79%.

Take `COC(=O)c1ccc(CNC(=O)C2CCC(=O)N(Cc3ccccn3)C2)cc1` (stereo unspecified): the inhibition was 0.319%.

In the case of `COc1ccc(N2CCC(N3CCN(C)C(CCO)C3)CC2)cc1` (stereo unspecified), the inhibition is -1.06%.

For `CNS(=O)(=O)c1cccc(C(=O)OCCCC(=O)c2ccccc2)c1`, the inhibition is 0.585%.

As for `CC1(C(=O)NCc2ccccc2)CSCC(=O)N1CCCn1ccnc1` (stereo unspecified), the inhibition is 0.15%.

`Cc1ccc(F)c(NC(=O)CCc2ccccc2)c1`: the inhibition is -0.0761%.

On to `O=C(CCNS(=O)(=O)c1cccs1)N1CCN(c2ccc(F)cc2)CC1`, for which the inhibition is 7.35%.

Take `COc1ccc(S(=O)(=O)N2CCOC2CNC(=O)C(=O)NCc2ccc(F)cc2)cc1` (stereo unspecified): the inhibition was 0.939%.

Regarding `CCc1ccc(C(=O)NN=C2CCCCCC2)s1`, the inhibition is 1.74%.

As for `Cn1c(N)cc(=O)n(C)c1=S`, the inhibition is -0.927%.

`C=CC[C@@H](Cc1ccc(F)cc1)C(=O)OC[C@H]1CCCN1C(=O)[C@H](CC=C)CC(=O)N(CCO)Cc1ccccc1`: the inhibition was 0.419%.

Turning to `Cc1oc2c(F)c(F)c(F)c(F)c2c1S(=O)(=O)Nc1cccc(C(F)(F)F)c1`, the inhibition is 0.0743%.

As for `CNc1nccc(-c2ccc(Cl)cc2)c1C#N`, the inhibition was -1.17%.

`CNCC[C@H](Oc1ccc(C(F)(F)F)cc1)c1ccccc1`: the inhibition is -0.124%.

With `O=C(CNC(=O)N1CC(=O)Nc2ccccc21)Nc1ccc(Br)cc1F`, the inhibition was -5.9%.

As for `COC1C(CO)OC(n2cnc3c(=S)nc(N)[nH]c32)C1O` (stereo unspecified), the inhibition is 0.119%.

For the compound `CN(C)c1ccc(Nc2c3c4c(cccc4n(C)c2=O)C(=O)c2ccccc2-3)cc1`, the inhibition was 60.4% (active).

As for `O=C(OCC(=O)N1CCCCCC1)c1ccc(Br)c(S(=O)(=O)N2CCOCC2)c1`, the inhibition is 2.31%.

In the case of `COc1ccc(S(=O)(=O)N(C)C[C@H]2OCc3cnnn3CCCC(=O)N([C@H](C)CO)C[C@H]2C)cc1`, the inhibition is 0.96%.

Consider `CC(=O)c1cccc(-c2cnc3c(NC=O)cc(-c4ccc(N5CCN(C)CC5)cc4)cn23)c1`, for which the inhibition was 28%.

Regarding `CN1CCN(/N=C/c2ccc(-c3ccc([N+](=O)[O-])cc3)o2)CC1`, the inhibition is 58.4% (active).

Consider `O=C(NC1CCCCC1)C1CC(=O)N(CCc2ccccc2)C1` (stereo unspecified), for which the inhibition is 1.46%.

As for `CC(=O)NCC(=O)N1CCC(n2nccc2NC(=O)CCCc2ccccc2)CC1`, the inhibition is 0.687%.

In the case of `COC(CNC(=O)Cn1ncc2ccsc2c1=O)OC`, the inhibition is 2.87%.

As to `CCOC(=O)N1CCC(O)(c2cc(C)c(C)cc2C)CC1`, the inhibition is 0.28%.

In the case of `CCCC(=O)N1CCC(CCC(=O)NC2CC2)CC1`, the inhibition was 2.3%.

Regarding `COc1ccc(OC)c(C2C3=C(N=c4s/c(=C\c5cccc(O)c5)c(=O)n42)c2ccccc2CC3)c1` (stereo unspecified), the inhibition is 45.9% (active).

Take `CO[C@H]1[C@@H]2C=CO[C@@H](O[C@H]3O[C@@H](CO)[C@H](O)[C@@H](O)[C@@H]3O)[C@@H]2[C@@]2(CO)O[C@@H]12`: the inhibition is -2%.

`CCC(=O)Nc1ccc(-c2ccc(N3CCCCC3)nn2)cc1`: the inhibition was -4.2%.

In the case of `O=C(Nc1cccc(OCC(=O)N2CCOCC2)c1)C1CCCCC1`, the inhibition is -0.72%.

Take `Cc1cccc(-c2nnc(SCC(=O)O)n2Cc2ccccc2)c1`: the inhibition is 0.0319%.

Take `Clc1cccc(Cc2c(-c3cccc(Cl)c3)nc3ccc(Cl)cn23)c1`: the inhibition is 18.5%.

With `CCN(CC)S(=O)(=O)c1cc([N+](=O)[O-])ccc1N=Nc1c(O)n(C)c2ccccc12`, the inhibition was 38.9% (active).

With `CCOC(=O)[C@H]1[C@H]2COc3ccc(Cl)cc3[C@@H]2N2C(=O)c3cc(C)ccc3NC(=O)[C@@]12C`, the inhibition was 1.07%.

With `CC(C)Cn1cnc2c1c(=O)n(CC(O)c1ccccc1)c(=O)n2CC(C)C` (stereo unspecified), the inhibition was 1.26%.

`C=CC1=C(C(=O)O)N2C(=O)[C@@H](NC(=O)/C(=N/OCC(=O)O)c3csc(N)n3)[C@H]2SC1`: the inhibition was 56% (active).

On to `O=C(Cn1cnc2ccccc21)Nc1ccccc1-c1ccccc1`, for which the inhibition is 2.05%.

As for `COc1ccc(/C=C(\NC(=O)c2ccc(OCC(C)C)cc2)C(=O)OCc2ccco2)cc1`, the inhibition is -2.88%.

Consider `O=C(CCn1nnc2ccccc2c1=O)N[C@@H](Cc1c[nH]c2ccccc12)C(=O)O`, for which the inhibition was 0.24%.

Regarding `O=C(CC1CCCCC1)NCc1ccc(F)cc1`, the inhibition is 1.88%.

As to `CCOC(=O)C1CCN(Cc2ccc(-c3ccccc3)cc2)CC1`, the inhibition was -0.00995%.

The record behind these values is PubChem BioAssay AID624204 (Sanford-Burnham Center for Chemical Genomics, 2012).
